Assay results reported in publication PMC3579501 (Transplantation, 2011).
Where “and” joins values, the source holds several entries; their conditions need not be identical. Equal entries are not always repeated. Where two headings read alike, the source gives them in different places. Marks after values point to notes of the source that are not given here.

Assays:
[1] = assay type: in vivo, human
Procedure, shortened: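 Adult kidney or kidney-pancreas recipients on tacrolimus with mycophenolate and steroids, with or without induction. Whole-blood troughs were drawn before an oral dose: two per week in weeks 1–8 and two per month in months 3–6. Measurement was mostly by LC-MS. Doses were adjusted to center targets, generally 8–12 ng/mL (months 0–3) and 6–10 ng/mL (months 4–6). Dose-normalized trough = trough/daily dose (mg/kg). AA and non-AA were compared by Wilcoxon-Mann-Whitney.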

[2] = assay type: in vivo, human; remark: listed apart in the source
Procedure, shortened: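 Log of trough (ng/mL) divided by total daily dose (mg/kg), from up to 24 troughs per patient over 6 months, fitted by general linear model. Time posttransplant (1–24) was categorical, with a covariance structure for repeated measures. Clinical factors were retained at backward-selection F-test p<0.15. Variants were tested one at a time (additive model, Toeplitz covariance), adjusted for center and retained factors. Significance was set at FDR 20%, effective m=2110.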

[3] = assay type: in vivo, human; remark: listed apart in the source
Procedure, shortened: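 Uses the first log-transformed dose-normalized trough, taken within 4 days posttransplant. Variants and clinical factors were analysed by multiple linear regression with stepwise variable selection. Effect estimates and standard errors were taken from the final model. Age was mean-centered at 50.2 years. Center p-value is from the overall F-test.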

CYP3A5 = conditions: cited from earlier work
[4] = cited from earlier work
[5] = CYP3A5*3/*3 compared to *1/*1 or *1/*3; cited from earlier work
[6] = African American (n=144), over the first 6 months
[7] = nonAfrican American (n=551), over the first 6 months

Compound: C=CC[C@@H]1/C=C(\C)C[C@H](C)C[C@H](OC)[C@H]2O[C@@](O)(C(=O)C(=O)N3CCCC[C@H]3C(=O)O[C@H](/C(C)=C/[C@@H]3CC[C@@H](O)[C@H](OC)C3)[C@H](C)[C@@H](O)CC1=O)[C@H](C)C[C@@H]2OC [tacrolimus, Tacrolimus]
- Median trough ([1]; AAs, remained despite 60% higher doses (Figure 1)): < 8 ng/mL
- Trough concentration, median (interquartile range) [1, 6]: 6.2 (4.4–8.4) ^d ng/mL
- Trough dose-normalized, median (interquartile range) [1, 6]: 68.3 (46.1–103.6) ^d ng/ml per mg/kg/day
- Subjects with first trough <8 ng/mL ([1]; African Americans): 96.6%
- First trough concentration (week one posttransplant), median (interquartile range) ([1]; African Americans, daily dose 4.0 (4.0–5.0) mg/day): 2.1 (1.2–3.5) ng/mL
- Dose-normalized trough, median (interquartile range) ([1]; CYP3A5*1/*1 genotype): 54.3(37.9–80.3) ng/mL per mg/kg
- Trough concentration, median (interquartile range) ([1]; CYP3A5 *1/*1 genotype (rs776746)): 5.8(4.1–7.9) ng/mL
- Dose-normalized trough, median (interquartile range) ([1]; CYP3A5 *1/*3 genotype): 77.8(53.1–114.6) ng/mL per mg/kg
- Trough concentration, median (interquartile range) ([1]; CYP3A5 *1/*3 genotype (rs776746)): 7.1(5.1–9.3) ng/mL
- Dose-normalized trough, median (interquartile range) ([1]; CYP3A5 *3/*3 genotype): 141.1(91.7–214.5) ng/mL per mg/kg
- Trough concentration, median (interquartile range) ([1]; CYP3A5 *3/*3 genotype (rs776746)): 8.4(6.5–10.5) ng/mL
- Trough dose-normalized, median (interquartile range) ([1]; all subjects (n=695), over the first 6 months): 116.5 (70.7–186.3) ng/ml per mg/kg/day
- Trough concentration, median (interquartile range) ([1]; all subjects (n=695), over the first 6 months, whole blood, oral dosing): 7.9 (5.9–10.1) ng/mL
- Trough concentration, median (interquartile range) ([1]; center 1, 6 month study period): 9.5 (8.0–11.4) ng/mL
- Trough concentration, median (interquartile range) ([1]; center 2, 6 month study period): 10.5 (7.4–13.0) ng/mL
- Trough concentration, median (interquartile range) ([1]; center 3, 6 month study period): 7.9 (6.1–10.1) ng/mL
- Trough concentration, median (interquartile range) ([1]; center 4, 6 month study period): 9.7 (7.5–12.2) ng/mL
- Trough concentration, median (interquartile range) ([1]; center 5, 6 month study period): 8.9 (7.1–10.6) ng/mL
- Trough concentration, median (interquartile range) ([1]; center 6, 6 month study period): 9.1 (7.0–11.3) ng/mL
- Trough concentration, median (interquartile range) ([1]; center 7, 6 month study period): 6.6 (4.7–8.7) ng/mL
- First trough concentration ([1]; measured within 4 days after transplantation, in most subjects): < 5 ng/mL
- Troughs achieved ([1]; non-AA group, quickly achieved (Figure 1)): > 8 ng/mL
- Subjects with first trough <8 ng/mL ([1]; non-African Americans): 73.9%
- First trough concentration (week one posttransplant), median (interquartile range) ([1]; non-African Americans, daily dose 4.0 [4.0–6.0] mg/day): 5.0 [3.1–8.2] ng/mL and 5.0 (3.1–8.2) ng/mL
- Trough concentration, median (interquartile range) [1, 7]: 8.3 (6.4–10.4) ng/mL
- Trough dose-normalized, median (interquartile range) [1, 7]: 131.4 (83.0–201.8) ng/ml per mg/kg/day
- Median trough lower in AA than in non-AA recipients ([1]; over the 6 month study period, AAs on 60% higher median daily dose): 2.1 ng/mL
- Reduction in log transformed dose-normalized trough ([2]; AA race relative to non-AAs): 0.04
- Increase in dose-normalized trough ([2]; CYP3A4 (rs7801671, rs12114000, rs2687117), CYP3A7 (rs2687080, rs776740), CYP3A5 (rs10264272) variants, adjusted for rs776746): 20–32%
- Increase in log transformed dose-normalized troughs ([2]; calcium channel blocker (CCB) use): 0.03
- Increase in log transformed dose-normalized troughs ([2]; diabetes): 0.12
- Increase in log transformed dose-normalized troughs ([2]; male gender): 0.17
- Reduction in log transformed dose-normalized troughs ([2]; one A allele (CYP3A5*1, rs776746)): 36%
- Effect on log transformed dose-normalized troughs (estimate ± SE) ([2]; one A allele (CYP3A5*1, rs776746), adjusted for clinical factors): −0.44±0.03
- Increase in log transformed dose-normalized troughs ([2]; one allele of CYP3A4 (rs7801671, rs12114000, rs2687117), CYP3A7 (rs2687080, rs776740), CYP3A5 (rs10264272) variants, adjusted for rs776746): 0.18–0.28
- Reduction in log transformed dose-normalized troughs ([2]; two A alleles (CYP3A5*1, rs776746)): 59%
- Effect on log transformed dose-normalized first trough (Estimate ± SE) ([3]; African American subjects only, Diabetes): 0.45 ± 0.12
- Effect on log transformed dose-normalized first trough (Estimate ± SE) ([3]; African American subjects only, rs776746 (CYP3A5)): −0.25 ± 0.08
- Effect on log transformed dose-normalized first trough (Estimate ± SE) ([3]; African American subjects only, rs2072374 (CNAP1)): −0.45 ± 0.17
- Effect on log transformed dose-normalized first trough (Estimate ± SE) ([3]; African American subjects only, rs2239393 (COMT)): −0.19 ± 0.08
- Effect on log transformed dose-normalized first trough (Estimate ± SE) ([3]; African American subjects only, rs2280789 (CCL5)): 0.23 ± 0.10
- Effect on log transformed dose-normalized first trough (Estimate ± SE) ([3]; African American subjects only, rs2288648 (FASTK)): −0.41 ± 0.17
- Effect on log transformed dose-normalized first trough (Estimate ± SE) ([3]; African American subjects only, rs3136228 (MSH6)): −0.20 ± 0.08
- Effect on log transformed dose-normalized first trough (Estimate ± SE) ([3]; African American subjects only, rs12114000 (CYP3A4)): 0.38 ± 0.11
- Effect on log transformed dose-normalized first trough (Estimate ± SE) ([3]; Non-African American subjects only, Age in years, mean-centered at 50.2 years): 0.010 ± 0.002
- Effect on log transformed dose-normalized first trough (Estimate ± SE) ([3]; Non-African American subjects only, Diabetes): 0.21 ± 0.06
- Effect on log transformed dose-normalized first trough (Estimate ± SE) ([3]; Non-African American subjects only, rs4926 (SERPING1)): −0.12 ± 0.04
- Effect on log transformed dose-normalized first trough (Estimate ± SE) ([3]; Non-African American subjects only, rs17567 (EPS15)): 0.12 ± 0.05
- Effect on log transformed dose-normalized first trough (Estimate ± SE) ([3]; Non-African American subjects only, rs776746 (CYP3A5)): −0.31 ± 0.07
- Effect on log transformed dose-normalized first trough (Estimate ± SE) ([3]; Non-African American subjects only, rs1800822 (FMO3)): 0.20 ± 0.09
- Effect on log transformed dose-normalized first trough (Estimate ± SE) ([3]; Non-African American subjects only, rs2239393 (COMT)): −0.07 ± 0.04
- Effect on log transformed dose-normalized first trough (Estimate ± SE) ([3]; Non-African American subjects only, rs2608555 (GAN)): 0.17 ± 0.04
- Effect on log transformed dose-normalized first trough (Estimate ± SE) ([3]; Non-African American subjects only, rs3135506 (APOA5)): −0.23 ± 0.08
- Effect on log transformed dose-normalized first trough (Estimate ± SE) ([3]; Non-African American subjects only, rs3734354 (SIM1)): 0.20 ± 0.06
- Effect on log transformed dose-normalized first trough (Estimate ± SE) ([3]; all subjects model, Age in years, mean-centered at 50.2 years): 0.008 ± 0.002
- Effect on log transformed dose-normalized first trough (Estimate ± SE) ([3]; all subjects model, Diabetes): 0.23 ± 0.05
- Effect on log transformed dose-normalized first trough (Estimate ± SE) ([3]; all subjects model, rs3448 (GPX1)): 0.07 ± 0.04
- Effect on log transformed dose-normalized first trough (Estimate ± SE) ([3]; all subjects model, rs4926 (SERPING1)): −0.09 ± 0.04
- Effect on log transformed dose-normalized first trough (Estimate ± SE) ([3]; all subjects model, rs13321 (TNC)): 0.06 ± 0.04
- Effect on log transformed dose-normalized first trough (Estimate ± SE) ([3]; all subjects model, rs17567 (EPS15)): 0.10 ± 0.04
- Effect on log transformed dose-normalized first trough (Estimate ± SE) ([3]; all subjects model, rs776746 (CYP3A5)): −0.33 ± 0.05
- Effect on log transformed dose-normalized first trough (Estimate ± SE) ([3]; all subjects model, rs2072374 (CNAP1)): −0.08 ± 0.04
- Effect on log transformed dose-normalized first trough (Estimate ± SE) ([3]; all subjects model, rs2239393 (COMT)): −0.28 ± 0.08
- Effect on log transformed dose-normalized first trough (Estimate ± SE) ([3]; all subjects model, rs2608555 (GAN)): 0.15 ± 0.04
- Effect on log transformed dose-normalized first trough (Estimate ± SE) ([3]; all subjects model, rs2687117 (CYP3A4)): 0.26 ± 0.08
- Effect on log transformed dose-normalized first trough (Estimate ± SE) ([3]; all subjects model, rs3135506 (APOA5)): −0.23 ± 0.07
- Effect on log transformed dose-normalized first trough (Estimate ± SE) ([3]; all subjects model, rs3734354 (SIM1)): 0.19 ± 0.06
- Effect on log transformed dose-normalized first trough (Estimate ± SE) ([3]; all subjects model, rs4646312 (COMT)): 0.22 ± 0.08
- Fraction metabolized through CYP3A5 (CYP3A5; hepatic enzymes from CYP3A5*1 allele carriers): 60%
- Intrinsic tacrolimus clearance of CYP3A5 enzyme relative to CYP3A4 (CYP3A5; in vitro): twice
- Subjects achieving the trough target ([4]; control group): 29.1%
- Subjects achieving the trough target ([4]; genotype adapted dosing): 43.2%
- Intersubject pharmacokinetic variability in area under the curve, higher [5]: 41.1%
